Data as given in ChEMBL document CHEMBL5055684, “Into Deep Water: Optimizing BCL6 Inhibitors by Growing into a Solvated Pocket” (J Med Chem, 2021).

Columns and labels:
[1] = Permeability of the compound by PAMPA; format: ADME; details: read-out: permeability (converted)
[2] = biological target: B-cell lymphoma 6 protein (Homo sapiens, UniProt P41182); experiment: Inhibition of BCOR peptide binding to human BCL6 expressed in Escherichia coli measured after 270 mins by BCOR ULight TR-FRET assay
How it was run: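 Biochemical TR-FRET assay with the BTB domain of BCL6 (not full-length protein) and a short corepressor-derived peptide, measuring inhibition of their binding. The result is reported as an IC50.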

[3] = Plasma concentration in BALB/c mouse assessed as unbound fraction at 1 mg/kg, iv or 5 mg/kg, po; format: ADME, organism-based
How it was run: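 Unbound fraction measured by equilibrium dialysis in mouse plasma.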

Mus musculus = experiment: Toxicity in BALB/c mouse at 1 mg/kg, iv or 5 mg/kg, po; format: organism-based; details: in vivo

| Compound | Papp [1] [×10⁻⁶ cm/s] | also measured |
| --- | --- | --- |
| C[C@@H](Nc1cc(=O)n(C)c2ccc(Nc3ccnc(Cl)c3C#N)cc12)c1ncccn1 | 0.8 | – |
| CC(Nc1cc(=O)n(CC2CCC2)c2ccc(Nc3ccnc(Cl)c3C#N)cc12)c1ncccn1 (centres undefined) | 21 | – |
| CC(Nc1cc(=O)n(C)c2ccc(Nc3ccnc(Cl)c3C#N)cc12)c1ncn(C)n1 (centres undefined) | 1.8 | – |
| CC(Nc1cc(=O)n(C)c2ccc(Nc3ccnc(Cl)c3C#N)cc12)c1ncc(C2CC2)cn1 (centres undefined) | 14 | – |
| Cc1cnc(C(C)Nc2cc(=O)n(C)c3ccc(Nc4ccnc(Cl)c4C#N)cc23)nc1 (centres undefined) | 5.6 | – |
| CC(Nc1cc(=O)n(C)c2ccc(Nc3ccnc(Cl)c3C#N)cc12)c1ncco1 (centres undefined) | 1 | – |
| CNC(=O)COc1cc2cc(Nc3nc(N4CCC(C(=O)N(C)C)CC4)ncc3Cl)cc(OC)c2n(C)c1=O | – | IC50 [2]: < 30 nM |
| Cn1c(=O)cc(NC(C)(C)c2ncc(C3CC3)cn2)c2cc(Nc3ccnc(Cl)c3C#N)ccc21 | 35 | fraction unbound [3]: 0.013; Activity (Mus musculus): Non-Toxic |
| CC(Nc1cc(=O)n(CC2CC2)c2ccc(Nc3ccnc(Cl)c3C#N)cc12)c1ncccn1 (centres undefined) | 8.5 | – |
| Cc1nnc(C(C)Nc2cc(=O)n(C)c3ccc(Nc4ccnc(Cl)c4C#N)cc23)o1 (centres undefined) | < 0.2 | – |
| CNC(=O)C(C)Nc1cc(=O)n(C)c2ccc(Nc3ccnc(Cl)c3C#N)cc12 (centres undefined) | < 0.2 | – |
| Cn1c(=O)cc(NC(C)(C)c2ncccn2)c2cc(Nc3ccnc(Cl)c3C#N)ccc21 | 1.8 | – |
